Reference: ChEMBL document CHEMBL5096201, “Rufomycins or Ilamycins: Naming Clarifications and Definitive Structural Assignments” (J Nat Prod, 2021)
≈ marks a conversion by molar mass, not a printed value.

Columns and labels:
[1] = Binding affinity to N-terminal domain of Mycobacterium tuberculosis ClpC1 expressed in Escherichia coli BL21 (DE3) assessed as dissociation constant by surface plasma resonance assay
How it was run: (§1)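 SPR with ClpC1 N-terminal domain or full-length protein. Association and dissociation rate constants (ka, kd) come from global fitting of double-referenced sensorgrams to a 1:1 Langmuir model. KD is calculated as kd/ka.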

[2] = tested on: Mycobacterium tuberculosis; test: Antimycobacterial activity against Mycobacterium tuberculosis incubated for 7 days by microplate alamar blue assay; assay type: functional; conditions: 168 h, time 7 day
How it was run: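 Microplate Alamar Blue readout by fluorescence. MIC is the lowest concentration giving a 90% fluorescence reduction relative to untreated bacterial controls.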

[3] = Binding affinity to in full length Mycobacterium tuberculosis ClpC1 expressed in Escherichia coli BL21 (DE3) assessed as dissociation constant by surface plasma resonance assay; how it was run: as §1

Row | Structure (SMILES) | Kd [1] [nM] | MIC90 [2] [µM] | Kd [3] [nM]
1 | C/C=C/C[C@@H]1NC(=O)[C@H](CC(C)C)N2C(=O)[C@H](C[C@@H](C)[C@H]2O)N(C)C(=O)[C@H](C)NC(=O)[C@H](Cc2ccc(O)c([N+](=O)[O-])c2)NC(=O)[C@H](CC(C)C)N(C)C(=O)[C@H](Cc2cn(C(C)(C)[C@H]3CO3)c3ccccc23)NC1=O | 183 | 0.046 (≈ 0.0479 µg/mL) | 178
2 | NNC(=O)c1ccncc1 [ISONIAZID] |  | 0.463 (≈ 0.0635 µg/mL) | 
3 | C/C=C/C[C@@H]1NC(=O)[C@H](CC(C)C)N2C(=O)[C@H](C[C@H](C)[C@@H]2O)N(C)C(=O)[C@H](C)NC(=O)[C@H](Cc2ccc(O)c([N+](=O)[O-])c2)NC(=O)[C@H](CC(C)C)N(C)C(=O)[C@H](Cc2cn(C(C)(C)[C@H]3CO3)c3ccccc23)NC1=O | 29 | 0.012 (≈ 0.0125 µg/mL) | 27
4 | C/C=C/C[C@@H]1NC(=O)[C@H](CC(C)C)N2C(=O)[C@H](C[C@@H](C)[C@@H]2O)N(C)C(=O)[C@H](C)NC(=O)[C@H](Cc2ccc(O)c([N+](=O)[O-])c2)NC(=O)[C@H](CC(C)C)N(C)C(=O)[C@H](Cc2cn(C(C)(C)[C@H]3CO3)c3ccccc23)NC1=O | 186 | 0.047 (≈ 0.049 µg/mL) | 209
5 | C/C=C/C[C@@H]1NC(=O)[C@H](CC(C)C)N2C(=O)[C@H](C[C@H](C)[C@H]2O)N(C)C(=O)[C@H](C)NC(=O)[C@H](Cc2ccc(O)c([N+](=O)[O-])c2)NC(=O)[C@H](CC(C)C)N(C)C(=O)[C@H](Cc2cn(C(C)(C)[C@H]3CO3)c3ccccc23)NC1=O | 32 | 0.021 (≈ 0.0219 µg/mL) | 31
6 | CO[C@H]1/C=C/O[C@@]2(C)Oc3c(C)c(O)c4c(O)c(c(/C=N/N5CCN(C)CC5)c(O)c4c3C2=O)NC(=O)/C(C)=C\C=C\[C@H](C)[C@H](O)[C@@H](C)[C@@H](O)[C@@H](C)[C@H](OC(C)=O)[C@@H]1C [RIFAMPIN] |  | 0.028 (≈ 0.023 µg/mL) | 
